The target in assay [1] is T1, Histone deacetylase 4 (Homo sapiens, UniProt P56524). As to the kind of experiment: Inhibition of recombinant human N-terminal His6-SUMO-tagged C-terminal SII-tagged HDAC4 expressed in Escherichia coli (BL21) DE3 pLysS cells assessed as residual activity at 50 uM using BocLys(trifluoroacetyl)-AMC as substrate incubated for 30 mins by fluorescence assay relative to control. In a few lines: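 Catalytic-domain HDAC4 (His6-SUMO/SII-tagged) and full-length codon-optimized human HDAC8 were expressed in E. coli BL21 DE3 pLysS from pET14b. Both were assayed in a two-step fluorogenic format with Boc-Lys(trifluoroacetyl)-AMC, followed by trypsin development. Compounds were screened first at 50 µM for residual activity.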
T1 sequence (P56524 whole entry): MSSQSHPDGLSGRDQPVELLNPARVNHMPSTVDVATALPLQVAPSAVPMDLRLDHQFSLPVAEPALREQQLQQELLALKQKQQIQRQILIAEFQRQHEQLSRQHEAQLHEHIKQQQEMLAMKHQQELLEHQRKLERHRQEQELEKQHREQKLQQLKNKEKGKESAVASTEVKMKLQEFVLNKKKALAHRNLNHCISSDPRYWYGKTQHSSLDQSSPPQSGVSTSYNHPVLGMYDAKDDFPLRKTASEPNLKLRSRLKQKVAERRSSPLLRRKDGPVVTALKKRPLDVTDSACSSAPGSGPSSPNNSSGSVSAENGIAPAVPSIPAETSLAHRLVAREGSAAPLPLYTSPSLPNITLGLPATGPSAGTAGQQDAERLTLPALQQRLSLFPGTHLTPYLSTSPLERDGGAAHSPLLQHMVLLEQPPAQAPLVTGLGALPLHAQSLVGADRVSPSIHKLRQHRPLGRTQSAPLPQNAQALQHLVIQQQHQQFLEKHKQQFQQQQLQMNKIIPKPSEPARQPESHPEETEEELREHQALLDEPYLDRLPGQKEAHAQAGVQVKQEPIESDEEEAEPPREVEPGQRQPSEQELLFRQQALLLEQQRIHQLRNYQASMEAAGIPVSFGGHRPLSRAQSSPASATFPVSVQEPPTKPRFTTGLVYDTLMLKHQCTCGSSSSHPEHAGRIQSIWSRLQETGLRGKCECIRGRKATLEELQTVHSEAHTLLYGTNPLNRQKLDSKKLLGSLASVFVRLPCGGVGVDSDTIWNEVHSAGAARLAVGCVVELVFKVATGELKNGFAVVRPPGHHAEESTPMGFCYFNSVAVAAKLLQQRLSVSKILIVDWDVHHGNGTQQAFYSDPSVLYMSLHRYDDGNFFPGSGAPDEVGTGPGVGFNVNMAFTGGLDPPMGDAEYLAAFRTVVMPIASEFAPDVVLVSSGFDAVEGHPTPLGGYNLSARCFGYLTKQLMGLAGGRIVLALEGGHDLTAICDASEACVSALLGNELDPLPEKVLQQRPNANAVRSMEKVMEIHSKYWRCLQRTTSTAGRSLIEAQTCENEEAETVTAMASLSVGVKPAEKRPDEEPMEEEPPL

The target in the next assay is T2, Histone deacetylase 7 (Homo sapiens, UniProt Q8WUI4).
T2 sequence (Q8WUI4 whole entry): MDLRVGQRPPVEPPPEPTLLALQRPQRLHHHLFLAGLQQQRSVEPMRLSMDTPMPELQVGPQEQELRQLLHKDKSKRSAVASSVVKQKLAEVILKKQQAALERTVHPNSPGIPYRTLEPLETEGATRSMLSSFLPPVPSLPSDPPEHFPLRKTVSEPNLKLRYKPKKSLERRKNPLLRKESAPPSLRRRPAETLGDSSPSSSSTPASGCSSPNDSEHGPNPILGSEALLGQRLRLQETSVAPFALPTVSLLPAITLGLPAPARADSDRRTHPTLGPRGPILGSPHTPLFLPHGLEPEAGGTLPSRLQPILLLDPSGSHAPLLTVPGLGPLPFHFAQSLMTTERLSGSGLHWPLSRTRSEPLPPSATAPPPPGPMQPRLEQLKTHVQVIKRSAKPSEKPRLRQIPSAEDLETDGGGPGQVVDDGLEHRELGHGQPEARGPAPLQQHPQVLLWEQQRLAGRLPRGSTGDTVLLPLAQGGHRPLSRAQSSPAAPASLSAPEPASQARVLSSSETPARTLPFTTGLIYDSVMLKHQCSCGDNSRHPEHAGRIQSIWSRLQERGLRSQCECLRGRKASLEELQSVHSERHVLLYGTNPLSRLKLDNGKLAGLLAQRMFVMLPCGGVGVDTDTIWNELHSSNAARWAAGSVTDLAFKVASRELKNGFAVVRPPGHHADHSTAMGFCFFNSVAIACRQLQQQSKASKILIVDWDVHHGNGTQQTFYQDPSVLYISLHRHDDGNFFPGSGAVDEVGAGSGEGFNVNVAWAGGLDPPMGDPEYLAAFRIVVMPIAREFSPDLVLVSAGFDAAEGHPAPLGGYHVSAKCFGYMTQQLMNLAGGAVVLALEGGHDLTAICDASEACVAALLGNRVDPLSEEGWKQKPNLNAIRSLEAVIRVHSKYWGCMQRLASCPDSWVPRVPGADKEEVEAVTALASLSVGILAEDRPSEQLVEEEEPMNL
The experiment in a line: Inhibition of recombinant human N-terminal GST-tagged HDAC7 (518 to end residues) expressed in baculovirus infected sf9 insect cells using BocLys(trifluoroacetyl)-AMC as substrate incubated for 30 mins by fluorescence assay. In a few lines: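 Recombinant HDAC7 was tested in a two-step fluorogenic assay. Boc-Lys(trifluoroacetyl)-AMC serves as substrate, then trypsin releases the fluorophore.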

Assay [2] concerns the target T3, Vascular endothelial growth factor receptor 2 (Homo sapiens, UniProt P35968). The experiment in a line: Inhibition of human VEGFR2 in HUVEC cells assessed as reduction in VEGFR2 phosphorylation at 10 uM incubated for 30 mins by anti-phospho VEGF Tyr 1175 antibody based assay relative to control. It is filed as cell-based. In a few lines: (§1)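 HUVECs were seeded at 4000–5000 per well in DMEM with 10% FCS for 12 h, then held 24 h in serum. Compound (10 µM) was added with serum for 30 min at 37 °C. Cells were fixed in 4% formaldehyde and probed with anti-phospho-VEGFR Tyr1175 (1:1000), then an HRP secondary (1:5000). TMB signal was stopped with 2N H2SO4 and read at 450 nm. Percent inhibition is normalized to control.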

The target of assay [3] is T1, Histone deacetylase 4. As to the kind of experiment: Binding affinity to recombinant human N-terminal His6-SUMO-tagged C-terminal SII-tagged HDAC4 expressed in Escherichia coli (BL21) DE3 pLysS cells assessed as melting temperature at 100 uM for 15 mins by thermal shift assay. In a few lines: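 HDAC4 catalytic domain (His6-SUMO/SII, E. coli) at 3 µM was mixed with 100 µM compound in DMSO and held 15 min at 30 °C, then 60 min more at 30 °C. Temperature was stepped by 2 °C with 10 min holds and samples were taken at each step. Samples were centrifuged at 18000g, 4 °C, and the soluble protein was run on SDS-PAGE. Band intensities were fitted to a logistic function, and Tm is the inflection point.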

The target in assay [4] is T3, Vascular endothelial growth factor receptor 2. As to the kind of experiment: Inhibition of human VEGFR2 in HUVEC cells assessed as reduction in VEGFR2 phosphorylation incubated for 30 mins by anti-phospho VEGF Tyr 1175 antibody based assay. In kind it is cell-based. In a few lines: as §1
A further assay relates to MCF7. As to the kind of experiment: Antiproliferative activity against human MCF7 cells assessed as reduction in cell viability after 48 hrs by MTT assay. In kind it is functional, cell-based. The note with it: MCF7, 48 h. The method in brief: (§2)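 MCF-7, K562, A549 and HT-29 lines were seeded in 96-well plates and kept overnight at 37 °C, 5% CO2, 95% humidity. They were then exposed to six concentrations (100 to 2.5) for 48 h. After PBS washes, MTT was added for 4 h at 37 °C and formazan was dissolved in DMSO. Absorbance was read at 570 nm. Survival is mean OD of treated wells over the negative control, and IC50 was derived from that.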

For a further assay, the system named is K562. As to the kind of experiment: Antiproliferative activity against human K562 cells assessed as reduction in cell viability after 48 hrs by MTT assay. It is filed as functional, cell-based. The following applies: K562, 48 h. In a few lines:
as §2
(Tetrazolium assays rely on reduction of a dye to a coloured formazan, in cell work by metabolically active cells.)

A further assay deals with A549. As to the kind of experiment: Antiproliferative activity against human A549 cells assessed as reduction in cell viability after 48 hrs by MTT assay. It is filed as functional, cell-based. The note with it: A549, 48 h. The method in brief:
as §2

The subject of a further assay is HT-29. As to the kind of experiment: Antiproliferative activity against human HT-29 cells assessed as reduction in cell viability after 48 hrs by MTT assay. It is filed as functional, cell-based. The following applies: HT-29, 48 h. The method in brief:
as §2

For another assay, the species on record is Gallus gallus. As to the kind of experiment: Inhibition of angiogenesis in chicken chorioallantoic membrane assessed as reduction in number of branching capillaries at 1 to 10 ug/ul after 12 days in presence of human VEGF by stereomicroscopic analysis. The note with it: Embryo, dose 1-10 µg/microl, time 12.0 day.

The source made the active and inactive calls. No cut-off for these calls is given here.

T3 sequence (P35968 whole entry): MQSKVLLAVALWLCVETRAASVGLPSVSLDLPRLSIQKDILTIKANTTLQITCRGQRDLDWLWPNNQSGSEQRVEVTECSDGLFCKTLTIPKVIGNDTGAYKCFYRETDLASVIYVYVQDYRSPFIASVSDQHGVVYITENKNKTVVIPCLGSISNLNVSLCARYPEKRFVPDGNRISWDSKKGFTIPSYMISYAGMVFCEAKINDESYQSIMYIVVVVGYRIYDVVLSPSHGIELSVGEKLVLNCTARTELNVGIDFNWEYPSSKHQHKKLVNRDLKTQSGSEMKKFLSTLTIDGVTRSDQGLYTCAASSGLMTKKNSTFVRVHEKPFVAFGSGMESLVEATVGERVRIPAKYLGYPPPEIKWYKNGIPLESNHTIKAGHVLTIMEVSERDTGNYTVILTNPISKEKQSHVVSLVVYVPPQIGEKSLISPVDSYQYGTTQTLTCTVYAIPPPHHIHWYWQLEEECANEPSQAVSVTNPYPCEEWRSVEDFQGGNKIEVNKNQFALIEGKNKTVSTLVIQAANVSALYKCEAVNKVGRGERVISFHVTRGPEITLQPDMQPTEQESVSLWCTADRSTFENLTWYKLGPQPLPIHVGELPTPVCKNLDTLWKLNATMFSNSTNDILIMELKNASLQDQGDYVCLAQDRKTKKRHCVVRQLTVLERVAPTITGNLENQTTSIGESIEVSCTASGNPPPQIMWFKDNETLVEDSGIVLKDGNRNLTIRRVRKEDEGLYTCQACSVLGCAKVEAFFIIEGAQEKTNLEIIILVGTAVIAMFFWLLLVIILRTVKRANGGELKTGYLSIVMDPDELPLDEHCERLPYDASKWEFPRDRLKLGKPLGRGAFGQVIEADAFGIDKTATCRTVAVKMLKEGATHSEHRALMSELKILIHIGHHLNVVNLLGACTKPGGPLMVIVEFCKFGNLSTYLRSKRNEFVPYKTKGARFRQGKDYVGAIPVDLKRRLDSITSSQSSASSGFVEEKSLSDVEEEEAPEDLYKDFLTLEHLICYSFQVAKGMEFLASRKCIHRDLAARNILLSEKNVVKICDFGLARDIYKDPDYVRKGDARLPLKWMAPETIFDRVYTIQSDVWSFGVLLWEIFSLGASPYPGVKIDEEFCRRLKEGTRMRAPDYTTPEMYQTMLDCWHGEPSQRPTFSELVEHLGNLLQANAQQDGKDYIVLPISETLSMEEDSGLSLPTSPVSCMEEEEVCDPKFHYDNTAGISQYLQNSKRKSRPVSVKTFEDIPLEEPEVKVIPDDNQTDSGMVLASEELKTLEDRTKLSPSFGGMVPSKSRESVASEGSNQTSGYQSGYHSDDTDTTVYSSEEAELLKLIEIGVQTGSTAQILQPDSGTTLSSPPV

A word on the IC50: it is the midpoint of a concentration-inhibition curve. For orientation: inhibition means how much of the control response was suppressed. Broadly, the Tm is the temperature at the midpoint of the melting transition. Consider `O=C1NC(=O)/C(=C\c2ccc(OCC(=O)N3N=C(c4ccc(F)cc4)CC3c3ccc(Cl)c(Cl)c3)cc2)S1` (stereo unspecified), for which, at Histone deacetylase 4 [1], the Activity came to 13%. The IC50 on Histone deacetylase 7 stood at 6.7 µM. For the same molecule, the inhibition in [2] stood at 22.4%. Moreover, the Tm on Histone deacetylase 4 [3] was found to be 57.3 °C.

On to `O=C1NC(=O)/C(=C\c2ccc(OCC(=O)N3N=C(c4ccc(F)cc4)CC3c3ccco3)cc2)S1` (stereo unspecified), for which the Activity on Histone deacetylase 4 [1] was found to be 36%. For the same molecule, the IC50 is over 50 µM on Histone deacetylase 7; 5 µM in assay [4]; 28.4 µM in the assay on MCF7; 46.3 µM with K562; 19.5 µM in the assay on A549; 18.8 µM in the assay on HT-29. For the same molecule, the inhibition in assay [2] was found to be 56.7%. For the same molecule, in the assay filed under Gallus gallus, the inhibition entry was “Active”.

With `O=C1NC(=O)/C(=C\c2ccc(OCC(=O)N3N=C(c4ccccc4)CC3c3ccc(Cl)c(Cl)c3)cc2)S1` (stereo unspecified), on Histone deacetylase 4 [1], the Activity was 5.9%. At Histone deacetylase 7, the IC50 was over 50 µM. The Tm at Histone deacetylase 4 [3] was determined as 56.7 °C.

Values taken from ChEMBL document CHEMBL5120742, “Multi-target weapons: diaryl-pyrazoline thiazolidinediones simultaneously targeting VEGFR-2 and HDAC cancer hallmarks” (RSC Med Chem, 2021).
